Experiment [1] can be described thus: Cytotoxicity against human high-grade leiomyosarcoma cells after overnight incubation by Alamar blue assay. It is filed as functional, cell-based. In short, it runs like this:
(§1)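 Primary tumor cell cultures that passed histological and cytological screening; thawed at 37 °C, resuspended in maintenance medium, live/dead counted, plated at 1.0 × 10^3 cells/well. Samples added at 1/10 cell suspension volume, overnight at 37 °C. Alamar Blue then added at 1/10 well volume; fluorescence (ex 530, em 590 nm) read at 3 h and 3 days post-dye. Percent inhibition versus untreated and cell-free controls gave IC50.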
A general note: Resazurin is reduced to fluorescent resorufin, in cell work by metabolically active cells.

The nature of experiment [2]: Cytotoxicity against human primary soft tissue sarcoma cells after overnight incubation by Alamar blue assay. Type of experiment: functional, cell-based. The essentials: as §1

This passage reports IC50 results from ChEMBL document CHEMBL1148146, “14'-Hydroxymytoxin B and 16-hydroxyroridin E, two new cytotoxic trichothecenes from Myrothecium roridum” (J Nat Prod, 2002).

What is called IC50 is the concentration that gives 50% inhibition. A low value points to greater potency in that assay.

Structures are written as SMILES.

Turning to `C/C1=C\C(=O)OC[C@]23CCC(CO)=C[C@H]2O[C@@H]2C[C@@H](OC(=O)/C=C\C=C\[C@H]([C@@H](C)O)OCC1)[C@@]3(C)[C@]21CO1`, the IC50 in experiment [1] was 0.085 pM; in experiment [2], 0.046 pM.
Take `CC1=C[C@H]2O[C@@H]3C[C@@H](OC(=O)/C=C/C=C\C(OCCC4=CCOC4=O)C(C)O)[C@](C)([C@@]2(CO)CC1)[C@]31CO1` (stereo partly specified): the IC50 in experiment [1] stood at 0.018 pM; in experiment [2], 0.03 pM.
As to `CC1=C[C@H]2O[C@@H]3C[C@@H](OC(=O)/C=C/C=C\C(OCCC4=CCOC4=O)C(C)O)[C@](C)([C@@]2(COC(=O)/C=C(\C)CCO)CC1)[C@]31CO1` (stereo partly specified) [TRICHOVERRITONE], the IC50 was 0.026 pM in experiment [1] and 0.13 pM in experiment [2].
